Source: PubChem (The Scripps Research Institute Molecular Screening Center)
Most compounds without a hit are left out; they make up all but 3% or so of the library.
CHRM4 agonist = CHRM4 agonism in calcium assay. CHO-K1 hM4/Gqi5, Fluo-8 calcium fluorescence; vehicle 0%, full acetylcholine response 100%. hit rate 0.14% among 360,000. P08173. activation, % at 3 µM;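 active = activation above the run mean over all test wells plus 3 SD, cut at about 32% in these data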;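 note: peak over basal fluorescence ratio per well then scaled between controls; 0% = DMSO wells and 100% = acetylcholine at EC100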
Target sequence (P08173 whole entry, looked up): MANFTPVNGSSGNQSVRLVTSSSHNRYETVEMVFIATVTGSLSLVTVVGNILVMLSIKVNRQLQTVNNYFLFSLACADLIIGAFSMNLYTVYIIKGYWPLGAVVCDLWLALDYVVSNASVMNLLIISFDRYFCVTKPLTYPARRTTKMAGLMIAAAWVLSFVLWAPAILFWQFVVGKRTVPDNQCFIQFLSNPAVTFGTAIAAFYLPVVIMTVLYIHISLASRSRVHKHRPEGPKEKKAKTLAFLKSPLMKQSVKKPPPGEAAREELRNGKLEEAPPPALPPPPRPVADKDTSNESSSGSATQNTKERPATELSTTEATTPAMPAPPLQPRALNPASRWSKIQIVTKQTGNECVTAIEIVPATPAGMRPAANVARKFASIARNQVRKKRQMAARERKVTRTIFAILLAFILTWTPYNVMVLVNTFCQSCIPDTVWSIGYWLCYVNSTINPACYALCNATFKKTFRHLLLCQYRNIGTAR
TAAR1 antag = antagonists of human TAAR1; AID 624466; Q96RJ0; inhibition, % at 3 µM; CHO RD-HGA16 TAAR1, Fluo-8 calcium fluorescence, antagonist; hit rate 1.5% among 360,000;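 active = inhibition above a per-plate cutoff, the mean inhibition of test compounds on that plate plus 3 SD, cut at about 49% in these data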;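 note: 0% = DMSO plus EC80 beta-PEA response and 100% = DMSO alone without agonist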
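Test system – hTAAR1-expressing CHO RD-HGA16 cells, Gα16-coupled · Also added – β-PEA at EC80 concentration, post-compound challenge · Compound – 3 µM, single point · Incubation – dye loading 75 min at 37 °C, then 30 min room temperature · Measured by – Fluo-8 intracellular calcium dye fluorescence, real-time kinetic reads · Benchmarks – vehicle and agonist controls · Replicates – singlicate, one well per test compound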
TAAR1 ag = agonists of human TAAR1 | Q96RJ0 | CHO RD-HGA16 TAAR1, Fluo-8 calcium fluorescence; vehicle wells 0%, saturating PEA agonist 100% | activation, % at 3 µM | hit rate 0.99% among 360,000 | AID 624467;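 active = activation above the mean activation of all test compounds in the run plus 3 SD, cut at about 38% in these data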
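Repeats: no replicates (n 1) | Material: CHO-derived RD-HGA16 cells with stable Gα16 and human TAAR1 | Technique: Kinetic Fluo-8 calcium fluorescence | Schedule: 17-24 h seeding, 75 min 37 °C dye, 30 min RT | Evaluation: % activation from peak over basal fluorescence ratio, DMSO-to-PEA scaled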
CHRM4 antagonist = blocks acetylcholine activation of human M4 receptor | inhibition, % at 3 µM | CHO-hM4 cells, ACh EC80, Fluo-8 calcium fluorescence | hit rate 0.73% among 360,000 | P08173;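 active = inhibition above its plate's cutoff, the mean inhibition of sample wells plus 3 SD, cut at about 27% in these data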;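 note: 0% = acetylcholine EC80 with DMSO and 100% = DMSO without agonist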
M4 PAM = potentiates acetylcholine response at human M4 receptor. P08173. CHO-K1 hM4/Gqi5, Fluo-8 calcium fluorescence, ACh EC20; 0% = ACh EC20, 100% = maximal ACh. activation, % at 3 µM. hit rate 0.4% among 360,000;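 active = activation above its plate's cutoff, the mean activation of sample wells plus 3 SD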
TAAR1 ag confirm = human TAAR1 agonism, confirmed. shares compounds with TAAR1 ag. CHO RD-HGA16 TAAR1, Fluo-8 calcium fluorescence; scaled: DMSO 0%, maximal phenethylamine 100%. activation, % at 3 µM. hit rate 82% among 2,400. AID 651783;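 active = activation above a cutoff set at the run's mean compound activation plus 3 SD, cut at about 39% in these data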
Ga16 nonsel ag = nonselective agonist in parental cells, TAAR1 agonist counter-screen; shares compounds with TAAR1 ag; hit rate 50% among 2,400; CHO-Ga16 parental, Fluo-8 calcium fluorescence; normalized to maximal ATP response, DMSO zero; activation, % at 3 µM;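 active = activation above the run cutoff, the mean activation over all tested wells plus 3 SD, cut at about 12% in these data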;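 note: 0% = DMSO wells and 100% = maximal ATP response on the peak over basal ratio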
TAAR1 desensitize = TAAR1 response desensitization, agonist counter-screen. shares compounds with TAAR1 ag. CHO RD-HGA16 hTAAR1, Fluo-8 calcium, beta-PEA response inhibition. inhibition, % at 3 µM. hit rate 46% among 2,400. AID 651951;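 active = inhibition above the run cutoff, the mean inhibition of all test compounds plus 3 SD, cut at about 49% in these data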;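 note: beta-PEA stimulus applied at its EC80; loss of beta-PEA calcium signal after compound pretreatment read as receptor desensitization; 0% = DMSO with beta-PEA at EC80 and 100% = DMSO alone without agonist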
Ga16 antag count = counter-screen for TAAR1 agonists: nonselective Ga16 antagonists; shares compounds with TAAR1 ag; CHO-Ga16 ATP-induced calcium, Fluo-8 fluorescence; inhibition, % at 3 µM; hit rate 39% among 2,400;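 active = inhibition above the plate's mean compound inhibition plus 3 SD, computed per plate, cut at about 22% in these data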;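 note: 0% = EC80 ATP with DMSO and 100% = DMSO wells without ATP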
* = called active by the depositor; · = no result shown.

SMILES	CHRM4 agonist	TAAR1 antag	TAAR1 ag	CHRM4 antagonist	M4 PAM	TAAR1 ag confirm	Ga16 nonsel ag	TAAR1 desensitize	Ga16 antag count
O=C(Nc1ccccc1)c1cc(C2CCCN(C(=O)c3cccs3)C2)on1 (stereo unspecified)	2.5	8.9	-0.5	-14.6	3.3	·	·	·	·
CC(=O)Nc1cccc(NC(=O)C(=O)NCC(c2ccco2)N2CCc3ccccc3C2)c1 (stereo unspecified)	15.0	0.7	56.6*	9.9	-6.1	62.9*	10.5	53.5*	30.8*
O=C(COC(=O)c1n[nH]c2ccccc12)NC1CCCCC1	2.6	7.7	2.5	-10.8	4.0	·	·	·	·
O=C(NNc1ccccc1[N+](=O)[O-])Nc1ccccc1	1.2	·	·	3.2	-1.6	·	·	·	·
Cc1cc2cc(CNC(=O)C3CCCC3)ccc2n1C	3.6	-28.1	1.1	0.6	-3.8	·	·	·	·
COc1cc(C(=O)CCN2CCC(c3ccccc3)C2)cc(OC)c1OC (stereo unspecified)	1.0	85.8*	92.2*	8.7	3.6	105.2*	0.2	95.6*	5.1
Cc1ccc(-n2c(=O)cc(N3CCC(C)CC3)[nH]c2=O)cc1	0.6	-12.1	3.7	-2.4	12.7	·	·	·	·
Nc1c(C(=O)NCc2ccc3c(c2)OCO3)nnn1Cc1ccc(Br)cc1	29.9	48.5	65.5*	17.0	0.9	101.9*	46.5*	76.3*	38.3*
OC(CNC1CCCc2ccccc21)COc1ccc2ccccc2c1 (stereo unspecified)	14.9	15.1	69.0*	7.0	-4.5	99.5*	27.9*	69.7*	31.4*
CCCCN(CCCC)c1ccc(C(=O)c2ccccc2C(=O)O)c(O)c1	34.2*	91.8*	107.2*	21.3	-25.9	37.6*	38.7*	63.9*	56.5*
Cc1ccccc1Cn1nnc(C(=O)Nc2cccc(C)c2C)c1N	9.8	10.5	65.9*	-2.4	0.5	79.0*	31.0*	41.5	15.0
CCCCc1c(-c2ccccc2OC)ncn1CCc1cccc(F)c1	7.4	43.1	69.2*	-4.4	-2.8	65.5*	3.9	74.1*	20.9
CCN(CCNCC(O)COc1ccccc1C(C)C)c1cccc(C)c1 (stereo unspecified)	18.1	42.6	73.3*	11.2	-6.1	78.8*	19.9*	57.7*	38.6*
COc1ccc(-c2cc(C(=O)NCc3ccco3)c3ccccc3n2)c(OC)c1	8.6	17.3	5.0	-5.5	-8.1	·	·	·	·
FC(F)(F)c1ccccc1NC(=S)N1CCc2ccccc2C1	1.1	42.7	80.1*	1.4	0.1	96.1*	18.0*	45.2	11.4
CC1Cn2c(nnc2-c2ccccc2O)S1 (stereo unspecified)	-0.7	-5.6	0.3	-12.7	-10.3	·	·	·	·
Cc1cc(C)cc(C(O)c2ncc(-c3cccc(F)c3)[nH]2)c1 (stereo unspecified)	2.3	-0.2	7.7	-0.1	10.8	·	·	·	·
Cc1csc(NC(=O)c2ccc(OCC3CCCO3)cc2)n1 (stereo unspecified)	23.9	-20.5	9.5	7.8	-16.5	·	·	·	·
O=C(CN1C(=O)CNC1=O)Nc1ccc(Cl)cc1	0.2	-11.1	1.4	6.1	6.6	·	·	·	·
Cn1nccc1-c1ccc(C(=O)NCc2ccc(Cl)cc2)c2occc12	11.3	·	·	2.6	-10.0	·	·	·	·
COC(=O)[C@]12C[C@H](CC(=O)N3CCC(c4ccccc4)CC3)C(=O)N(Cc3ccc4c(c3)OCO4)C1=C[C@H](C(C)(C)C)O[C@@H]2C	·	-35.5	-1.5	·	·	·	·	·	·
Cn1c(CS/C(N)=N/N=C/c2ccccc2)c(Br)c(=O)n1-c1ccccc1	0.7	-13.8	44.0*	-20.2	9.4	45.6*	5.9	-3.6	1.1
CCCC(=O)NC(=S)Nc1ccc(S(=O)(=O)Nc2ccc(OCC)cc2)cc1	16.7	33.5	73.6*	-3.1	7.4	85.0*	35.4*	66.5*	38.8*
Nc1c(NCCC2=CCCCC2)c(=O)[nH]c(=O)n1Cc1ccccc1	-0.3	-12.6	55.5*	-0.9	3.1	67.9*	1.6	27.6	7.5
O=S(=O)(CCNCc1ccco1)NC1CCCCC1	0.8	-6.7	-0.6	-3.6	6.0	·	·	·	·
SMILES	CHRM4 agonist	TAAR1 antag	TAAR1 ag	CHRM4 antagonist	M4 PAM	TAAR1 ag confirm	Ga16 nonsel ag	TAAR1 desensitize	Ga16 antag count
CCOc1ccc(NC(=O)CCN2CCN(S(=O)(=O)c3ccc(F)cc3)CC2)cc1	3.9	-18.1	2.6	1.6	-6.3	·	·	·	·
CCCS(=O)(=O)NC(=O)C1(C)CCCN(C(=O)c2cc(F)ccc2C)C1 (stereo unspecified)	0.9	-5.9	0.5	2.1	6.3	·	·	·	·
O=C(COC(=O)CN1C(=O)c2ccccc2C1=O)Nc1ccccc1	2.3	-26.3	48.4*	-11.2	7.3	57.0*	0.3	7.8	3.9
COc1ccc(CC(N)c2csc(NC(=O)c3cc(C(C)(C)C)oc3C)n2)cc1 (stereo unspecified)	18.5	28.3	48.0*	5.7	-2.0	29.6	30.1*	40.1	51.0*
O=C(O)C1CCCCC1C(=O)NCCCCc1ccccc1 (stereo unspecified)	0.9	10.6	45.0*	2.4	5.6	55.9*	5.3	-4.2	0.7
CCN1C(=O)C(=O)N(CC(=O)c2[nH]c(C)c(C(C)=O)c2C)C1=O	0.6	-9.9	1.5	5.4	-4.2	·	·	·	·
O=C1C(Cl)=C(NCCN2CCOCC2)C(=O)c2ccccc21	3.9	18.9	32.6	-3.3	-3.2	·	·	·	·
CC(C)(C)NC(=O)C1c2ccccc2OCC(=O)N1Cc1ccccn1 (stereo unspecified)	1.1	-4.5	-0.3	4.4	-0.6	·	·	·	·
CC(=O)Nc1ccc(Sc2ncccc2C(=O)Nc2ccc(F)cc2)cn1	93.6*	104.1*	174.1*	26.3	-26.4	149.6*	112.7*	105.5*	88.7*
